Scp-1 inhibitor – Scp-1 (human) phosphatase inhibition. Recombinant Scp1, phosphopeptide, malachite green phosphate absorbance. inhibition, % at 20 µM. 340,000 compounds, 0.88% hits;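 active = inhibition above about 50% at 20 µM, limit read from the data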
Target sequence (Q9GZU7 76-261 limits assumed): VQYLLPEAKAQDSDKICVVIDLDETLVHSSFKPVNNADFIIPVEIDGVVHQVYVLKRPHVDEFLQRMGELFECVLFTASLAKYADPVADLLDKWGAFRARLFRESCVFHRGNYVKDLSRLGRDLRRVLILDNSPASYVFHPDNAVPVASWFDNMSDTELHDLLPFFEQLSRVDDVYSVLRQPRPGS
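Test system: SCP-1 catalytic domain; Buffer or medium: Acidic Tris acetate buffer with magnesium and detergent; Also added: Phosphorylated 17-residue peptide substrate; Compound: single 20 µM dose, 1% DMSO; Schedule: enzyme reaction 45 min at room temperature, colour 5 min, stabilisation 30 min; Signal: Phosphate-binding colour reagent, absorbance read at 630 nm.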
DNMT1 block – DNMT1 (human) enzyme inhibition | DNMT1 molecular beacon, Hinp1I cleavage, fluorescence | 360,000 compounds, 0.83% hits | AID 588458 | inhibition (reported as % activation of signal), % at 10 µM; in the data active = inhibition above about 50%
STEP inh – blocks human striatal-enriched tyrosine phosphatase | inhibition, % at 20 µM | 360,000 compounds, 0.25% hits | recombinant STEP, OMFP fluorogenic substrate, fluorescence | AID 588621 | P54829;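 active = inhibition at 20 µM, scaled per plate between control wells, above about 37%, limit read from the data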
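material = STEP tyrosine phosphatase | reagent = fluorogenic phosphatase substrate OMFP at 25 µM final | doses = single compound dose of 20 µM, 1% DMSO final | schedule = 20 min reaction, room temperature, in the dark | measured by = fluorescence, 480/540 nm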
LMPTP block – LMPTP (human) inhibition | P24666 | recombinant LMPTP-A, OMFP fluorogenic substrate, fluorescence intensity | inhibition, % at 20 µM | 360,000 compounds, 0.22% hits | AID 651560;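 active = compounds that cut the enzyme signal by at least half of the control window in the single-dose screen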
Target sequence (P24666 whole entry, looked up): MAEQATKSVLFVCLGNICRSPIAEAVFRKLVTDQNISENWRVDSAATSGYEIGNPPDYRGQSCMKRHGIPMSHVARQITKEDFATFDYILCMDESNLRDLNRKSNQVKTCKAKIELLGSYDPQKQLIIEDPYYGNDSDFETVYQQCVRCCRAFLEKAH
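Assay system: LMPTP-A, protein tyrosine phosphatase of low molecular weight / Medium: pH 6.0 Bis-Tris buffer with DTT and Triton X-100 / Schedule: 50 min enzyme reaction at room temperature, protected from light / Measured by: endpoint fluorescence intensity from OMFP dephosphorylation / Read-out basis: % inhibition relative to no-enzyme and uninhibited control wells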
NadD block – NadD (S. aureus) enzyme inhibition. purified NadD enzyme, colorimetric absorbance read-out. inhibition, % at 20 µM. 360,000 compounds, 0.78% hits; in the data active = inhibition above about 26%
SUMO1 PPI mod – alters human SUMO1 binding to SIM partners; P63165; SUMO1 binding to a labelled peptide, TR-FRET, 1 h; inhibition, % at 20 µM; 360,000 compounds, 0.33% hits; AID 602429; in the data active = inhibition above about 37%
Target sequence (P63165 whole entry, looked up): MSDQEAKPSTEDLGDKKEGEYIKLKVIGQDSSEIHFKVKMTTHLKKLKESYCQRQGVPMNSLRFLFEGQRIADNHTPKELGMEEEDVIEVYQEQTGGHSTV
NadD conf – confirmation of Staphylococcus aureus NadD inhibitors; shares compounds with NadD block; purified S. aureus NadD, colorimetric enzyme assay; inhibition, % at 20 µM; 2,000 compounds, 13% hits; AID 624309; in the data active = inhibition mostly above about 42%, no sharp cut-off; inactive = mostly below about 42%
A number is an active result; . = inactive; / = no result given. A selection: hits, their analogues and other compounds. The true share with any hit is near 2.3%.

SMILES	Scp-1 inhibitor	DNMT1 block	STEP inh	LMPTP block	NadD block	SUMO1 PPI mod	NadD conf
C=C(C)CNC(=O)CCc1nnc(C2(c3ccc(Cl)cc3)CCC2)o1	.	.	.	.	.	.	/
O=S(=O)(Nc1cccc(-c2ccc(N3CCCCCC3)nn2)c1)c1cccc(F)c1	.	.	.	.	31	.	.
CCOC(=O)C1=C(CSc2nc(-c3ccccc3)ccc2C#N)OC(N)=C(C#N)C1c1ccccc1 (configuration not stated)	.	.	.	.	37	.	.
O=C(NCCN1C(=O)S/C(=C\c2ccc(Cl)c(Cl)c2)C1=O)c1ccc2c(c1)C(=O)N(Cc1ccncc1)C2=O	.	.	.	.	28	.	.
CCOc1ccc(CCN2C(=S)N([C@@H](CC(C)C)CN3CCCC3CN3C(=S)NC[C@@H]3Cc3ccc(O)cc3)C[C@@H]2Cc2ccccc2)cc1 (some centres not stated)	.	.	.	.	34	.	.
O=C(NCC(F)(F)F)c1ccc(S(=O)(=O)Nc2ccccc2N2CCCC2)cc1	.	.	.	.	40	.	.
O=C(Nc1nnc(SCc2ccc(F)cc2)s1)C1CC(=O)N(c2ccc3c(c2)OCCO3)C1 (configuration not stated)	.	.	.	.	.	.	/
CCN(CC)C(=O)c1sc2nc(-c3cccs3)cc(-c3ccc(Cl)cc3)c2c1N	.	.	.	.	44	.	.
COc1cccc(C=C(C#N)C(=O)c2ccccc2)c1	/	.	.	.	32	.	.
Cc1cc(C)cc(SCc2noc(C(=O)NCCN(C)C)c2C(=O)NCCN(C)C)c1	.	.	.	.	.	.	/
O=C1NC[C@H](Cc2ccccc2)N(C[C@@H]2CCCN2C[C@H](Cc2ccc(O)cc2)N2C[C@H](Cc3ccccc3)N(CCc3ccccc3)C(=O)C2=O)C1=O	/	/	/	.	30	.	.
CC(C)CC(C(=O)Nc1oc(-c2ccco2)c(-c2ccco2)c1C#N)N1C(=O)c2ccccc2C1=O (configuration not stated)	.	.	.	.	48	.	47
COc1ccc(C(=O)COC(=O)[C@@H](NS(=O)(=O)c2ccccc2)C(C)C)cc1	.	.	.	.	.	.	/
CCn1cnnc1SCC(=O)NCC1COc2ccccc2O1 (configuration not stated)	.	.	.	.	.	.	/
COC(=O)Cn1cc(/C=C(/C#N)C(=O)N2CCOCC2)c2ccccc21	.	.	.	.	.	.	/
Cc1ccc(-c2cc(C(=O)N3CCCCC3)c3ccccc3n2)cc1C	.	.	.	.	.	.	/
CS(=O)(=O)C1=NN2C(=N)/C(=C\c3ccc(OC(=O)c4ccco4)cc3)C(=O)N=C2S1	.	.	.	.	.	.	/
COc1ccc(-c2ccc3[nH]c4c(c3c2)CCN2C(=O)[C@@H]([C@H](C)O)[C@@H](N(C)C(=O)Nc3cc(Cl)cc(Cl)c3)C[C@@H]42)cc1	/	.	.	.	31	.	.
COC(=O)c1ccc(N2C(c3ccsc3)=Cc3cc4c(cc3C2CC(=O)c2ccco2)OCO4)cc1 (configuration not stated)	/	/	/	.	31	.	.
O=C1NC[C@H](Cc2ccccc2)N(C[C@@H]2CCCN2C[C@H](Cc2ccc(O)cc2)N2C[C@H](Cc3ccc(O)cc3)N(CC3CCCCC3)C(=O)C2=O)C1=O	/	/	/	.	32	.	.
COc1ccc(N(C(=O)Cn2nnc(-c3ccc(Cl)cc3)n2)C(C(=O)NCC2CCCO2)c2ccncc2)cc1 (configuration not stated)	.	.	.	.	.	.	/

High-throughput results (PubChem BioAssay)
